Experimental data reported in ChEMBL document CHEMBL1240350, “In vitro activity of CEM-101 against Streptococcus pneumoniae and Streptococcus pyogenes with defined macrolide resistance mechanisms” (Antimicrob Agents Chemother, 2010).
Converted amounts (≈) assume the structure as drawn.

Legend:
Streptococcus pneumoniae [1] = experiment: Antibacterial activity against penicillin-intermediate Streptococcus pneumoniae after overnight incubation by agar dilution method; type: functional
Outline: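 Agar dilution on Mueller-Hinton agar supplemented with 5% sheep blood, inoculum 10^4 CFU/spot, read after overnight incubation at 35°C in ambient air. Clinical isolates with defined genotypes; S. pneumoniae ATCC 49619 quality control strain included in each run. MIC50/MIC90 are MICs inhibiting 50% and 90% of isolates.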

Streptococcus pneumoniae [2] = experiment: Antibacterial activity against Streptococcus pneumoniae harboring erm(A) gene after overnight incubation by agar dilution method; type: functional
Outline: (§1)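 Clinical isolates collected 1998–2008, with macrolide-resistance genes confirmed by PCR. MICs by agar dilution on Mueller-Hinton agar with 5% sheep blood. Inoculum 10^4 CFU/spot, incubated overnight at 35°C in ambient air. S. pneumoniae ATCC 49619 was the quality-control strain in every run.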

Streptococcus pneumoniae [3] = experiment: Antibacterial activity against Streptococcus pneumoniae harboring mutation in 23S rRNA after overnight incubation by agar dilution method; type: functional; outline: as §1
Streptococcus pneumoniae [4] = experiment: Antibacterial activity against macrolide-resistant Streptococcus pneumoniae harboring erm(B) gene after overnight incubation by agar dilution method; type: functional
Outline: (§2)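 Agar dilution MICs on Mueller-Hinton agar with 5% sheep blood. Inoculum 10^4 CFU/spot, incubated overnight at 35°C in ambient air. Clinical S. pneumoniae or group A streptococcal isolates; resistance genotypes (erm(B), erm(A), mef(A)/mef(E)) were assigned by PCR. S. pneumoniae ATCC 49619 served as QC strain in each run. Range, MIC50 and MIC90 reported per phenotype group.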

Streptococcus pyogenes [5] = experiment: Antibacterial activity against Streptococcus pyogenes harboring erm(A) gene after overnight incubation by agar dilution method; type: functional; outline: as §1
Streptococcus pyogenes [6] = experiment: Antibacterial activity against macrolide-resistant Streptococcus pyogenes harboring erm(B) gene after overnight incubation by agar dilution method; type: functional; outline: as §2
Streptococcus pneumoniae [7] = experiment: Antibacterial activity against macrolide-susceptible Streptococcus pneumoniae 1077 after overnight incubation by agar dilution method; type: functional
Streptococcus pneumoniae [8] = experiment: Antibacterial activity against macrolide-susceptible Streptococcus pneumoniae 1077 after 43 passages and 10 compound-free subculturing by retest method; type: functional
Streptococcus pneumoniae [9] = experiment: Antibacterial activity against macrolide-susceptible Streptococcus pneumoniae 1077 after 29 passages and 10 compound-free subculturing by retest method; type: functional
Streptococcus pneumoniae [10] = experiment: Antibacterial activity against macrolide-susceptible Streptococcus pneumoniae 1077 after 49 passages and 10 compound-free subculturing by retest method; type: functional
Streptococcus pneumoniae [11] = experiment: Antibacterial activity against macrolide-resistant Streptococcus pneumoniae 1076 harboring erm(B) and mef(A) gene after 14 passages and 10 compound-free subculturing by retest method; type: functional
Outline: (§3)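 Multistep selection by daily serial passage in subinhibitory drug concentrations. Medium was cation-adjusted Mueller-Hinton broth plus 5% lysed horse blood. Each day the next inoculum came from the tube 1–2 dilutions below the MIC whose turbidity matched the growth control, for up to 50 days. Clone MICs by CLSI macrodilution; identity to the parent confirmed by SmaI PFGE.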

Streptococcus pneumoniae [12] = experiment: Antibacterial activity against macrolide-resistant Streptococcus pneumoniae 1635 harboring erm(A) gene after 32 passages and 10 compound-free subculturing by retest method; type: functional; outline: as §3
Streptococcus pneumoniae [13] = experiment: Antibacterial activity against macrolide-resistant Streptococcus pneumoniae 2686 harboring mutation in L4 ribosomal protein after 14 passages and 10 compound-free subculturing by retest method; type: functional
Streptococcus pneumoniae [14] = experiment: Antibacterial activity against macrolide-resistant Streptococcus pneumoniae 2686 harboring mutation in L4 ribosomal protein after 25 passages and 10 compound-free subculturing by retest method; type: functional
Streptococcus pneumoniae [15] = experiment: Antibacterial activity against macrolide-susceptible Streptococcus pneumoniae 7127 harboring S20N mutation in L4 ribosomal protein and A105V mutation in L22 ribosomal protein after 16 passages and 10 compound-free subculturing by retest method; type: functional
Streptococcus pneumoniae [16] = experiment: Antibacterial activity against macrolide-susceptible Streptococcus pneumoniae 7127 harboring S20N mutation in L4 ribosomal protein and A105V mutation in L22 ribosomal protein after 15 passages and 10 compound-free subculturing by retest method; type: functional
Streptococcus pneumoniae [17] = experiment: Antibacterial activity against macrolide-susceptible Streptococcus pneumoniae 7127 harboring S20N mutation in L4 ribosomal protein and A105V mutation in L22 ribosomal protein after 43 passages and 10 compound-free subculturing by retest method; type: functional
Streptococcus pneumoniae [18] = experiment: Antibacterial activity against macrolide-resistant Streptococcus pneumoniae 3009 harboring mutation in 23S rRNA after 20 passages and 10 compound-free subculturing by retest method; type: functional
Streptococcus pneumoniae [19] = experiment: Antibacterial activity against macrolide-resistant Streptococcus pneumoniae 3009 harboring mutation in 23S rRNA after 25 passages and 10 compound-free subculturing by retest method; type: functional
Streptococcus pneumoniae [20] = experiment: Antibacterial activity against macrolide-resistant Streptococcus pneumoniae 3665 harboring mef(A) gene after overnight incubation by agar dilution method; type: functional
Streptococcus pneumoniae [21] = experiment: Antibacterial activity against macrolide-resistant Streptococcus pneumoniae 1635 harboring erm(A) gene after overnight incubation by agar dilution method; type: functional
Streptococcus pneumoniae [22] = experiment: Antibacterial activity against macrolide-resistant Streptococcus pneumoniae 3009 harboring mutation in 23S rRNA after overnight incubation by agar dilution method; type: functional
Streptococcus pyogenes [23] = experiment: Antibacterial activity against macrolide-susceptible Streptococcus pyogenes 2132 after 28 passages and 10 compound-free subculturing by retest method
Streptococcus pyogenes [24] = experiment: Antibacterial activity against macrolide-resistant Streptococcus pyogenes 2094 harboring erm(A) gene after overnight incubation by agar dilution method
Streptococcus pyogenes [25] = experiment: Antibacterial activity against macrolide-resistant Streptococcus pyogenes 2094 harboring erm(A) gene after 6 passages and 10 compound-free subculturing by retest method
Streptococcus pyogenes [26] = experiment: Antibacterial activity against macrolide-resistant Streptococcus pyogenes 2368 harboring erm(B) gene after 18 passages and 10 compound-free subculturing by retest method
Streptococcus pyogenes [27] = experiment: Antibacterial activity against macrolide-resistant Streptococcus pyogenes 2094 harboring erm(A) gene after 34 passages and 10 compound-free subculturing by retest method
Streptococcus pyogenes [28] = experiment: Antibacterial activity against macrolide-resistant Streptococcus pyogenes 2011 harboring mef(A) gene after 35 passages and 10 compound-free subculturing by retest method
Streptococcus pyogenes [29] = experiment: Antibacterial activity against macrolide-resistant Streptococcus pyogenes 237 harboring mutation in L4 ribosomal protein after 20 passages and 10 compound-free subculturing by retest method
Streptococcus pyogenes [30] = experiment: Antibacterial activity against macrolide-resistant Streptococcus pyogenes 237 harboring mutation in L4 ribosomal protein after 43 passages and 10 compound-free subculturing by retest method
Streptococcus pyogenes [31] = experiment: Antibacterial activity against Streptococcus pyogenes harboring mef(A) gene after overnight incubation by agar dilution method; type: functional; outline: as §1
Streptococcus pyogenes [32] = experiment: Antibacterial activity against macrolide-resistant Streptococcus pyogenes harboring mef(A) gene after overnight incubation by agar dilution method; type: functional; outline: as §2
Streptococcus pneumoniae [33] = experiment: Antibacterial activity against macrolide-resistant Streptococcus pneumoniae 3665 harboring mef(A) gene after 14 passages and 10 compound-free subculturing by retest method; type: functional

SMILES | MIC50 (Streptococcus pneumoniae [1]) | MIC90 (Streptococcus pneumoniae [1]) | MIC (Streptococcus pneumoniae [2]) | MIC (Streptococcus pneumoniae [3]) | MIC50 (Streptococcus pneumoniae [4]) | MIC90 (Streptococcus pneumoniae [4]) | MIC50 (Streptococcus pyogenes [5]) | MIC90 (Streptococcus pyogenes [5]) | MIC50 (Streptococcus pyogenes [6]) | MIC90 (Streptococcus pyogenes [6]) | MIC (Streptococcus pneumoniae [7]) | MIC (Streptococcus pneumoniae [8]) | MIC (Streptococcus pneumoniae [9]) | MIC (Streptococcus pneumoniae [10]) | MIC (Streptococcus pneumoniae [11]) | MIC (Streptococcus pneumoniae [12]) | MIC (Streptococcus pneumoniae [13]) | MIC (Streptococcus pneumoniae [14]) | MIC (Streptococcus pneumoniae [15]) | MIC (Streptococcus pneumoniae [16]) | other results
CC[C@H]1OC(=O)[C@@](C)(F)C(=O)[C@H](C)[C@@H](O[C@@H]2O[C@H](C)C[C@H](N(C)C)[C@H]2O)[C@](C)(OC)C[C@@H](C)C(=O)[C@H](C)[C@H]2N(CCCCn3cc(-c4cccc(N)c4)nn3)C(=O)O[C@]12C [SOLITHROMYCIN] | 0.03 µg/mL (≈ 0.0355 µM) | 0.25 µg/mL (≈ 0.296 µM) | 0.008 µg/mL (≈ 0.00947 µM) | 0.002 µg/mL (≈ 0.00237 µM) | 0.03 µg/mL (≈ 0.0355 µM) | 0.5 µg/mL (≈ 0.592 µM) | 0.03 µg/mL (≈ 0.0355 µM) | 0.125 µg/mL (≈ 0.148 µM) | 0.5 µg/mL (≈ 0.592 µM) | 1 µg/mL (≈ 1.18 µM) | 0.008 µg/mL (≈ 0.00947 µM) | 0.06 µg/mL (≈ 0.071 µM) | 0.03 µg/mL (≈ 0.0355 µM) | 0.06 µg/mL (≈ 0.071 µM) | 2 µg/mL (≈ 2.37 µM) | 0.125 µg/mL (≈ 0.148 µM) | 0.03 µg/mL (≈ 0.0355 µM) | 0.016 µg/mL (≈ 0.0189 µM) | 0.06 µg/mL (≈ 0.071 µM) | 0.008 µg/mL (≈ 0.00947 µM) | MIC (Streptococcus pneumoniae [17]): 0.004 µg/mL (≈ 0.00473 µM); MIC (Streptococcus pneumoniae [18]): 0.25 µg/mL (≈ 0.296 µM); MIC (Streptococcus pneumoniae [19]): 0.03 µg/mL (≈ 0.0355 µM); MIC (Streptococcus pneumoniae [20]): 0.03 µg/mL (≈ 0.0355 µM); MIC (Streptococcus pneumoniae [21]): 0.008 µg/mL (≈ 0.00947 µM); MIC (Streptococcus pneumoniae [22]): 0.016 µg/mL (≈ 0.0189 µM); MIC (Streptococcus pyogenes [23]): 0.016 µg/mL (≈ 0.0189 µM); MIC (Streptococcus pyogenes [24]): 0.03 µg/mL (≈ 0.0355 µM); MIC (Streptococcus pyogenes [25]): 0.016 µg/mL (≈ 0.0189 µM); MIC (Streptococcus pyogenes [26]): 8 µg/mL (≈ 9.47 µM); MIC (Streptococcus pyogenes [27]): 0.03 µg/mL (≈ 0.0355 µM); MIC (Streptococcus pyogenes [28]): 0.06 µg/mL (≈ 0.071 µM); MIC (Streptococcus pyogenes [29]): 0.5 µg/mL (≈ 0.592 µM); MIC (Streptococcus pyogenes [30]): 0.03 µg/mL (≈ 0.0355 µM)
CC[C@H]1OC(=O)[C@H](C)C(=O)[C@H](C)[C@@H](O[C@@H]2O[C@H](C)C[C@H](N(C)C)[C@H]2O)[C@](C)(OC)C[C@@H](C)C(=O)[C@H](C)[C@H]2N(CCCCn3cnc(-c4cccnc4)c3)C(=O)O[C@]12C [TELITHROMYCIN] | 0.06 µg/mL (≈ 0.0739 µM) | 0.5 µg/mL (≈ 0.616 µM) | 0.03 µg/mL (≈ 0.0369 µM) | 0.03 µg/mL (≈ 0.0369 µM) | 0.06 µg/mL (≈ 0.0739 µM) | 1 µg/mL (≈ 1.23 µM) | 0.06 µg/mL (≈ 0.0739 µM) | 0.125 µg/mL (≈ 0.154 µM) | 8 µg/mL (≈ 9.85 µM) | 16 µg/mL (≈ 19.7 µM) | 0.004 µg/mL (≈ 0.00493 µM) | 0.06 µg/mL (≈ 0.0739 µM) | 0.125 µg/mL (≈ 0.154 µM) | 0.06 µg/mL (≈ 0.0739 µM) | > 64 µg/mL | 0.03 µg/mL (≈ 0.0369 µM) | 0.06 µg/mL (≈ 0.0739 µM) | 0.5 µg/mL (≈ 0.616 µM) | 0.06 µg/mL (≈ 0.0739 µM) | 0.008 µg/mL (≈ 0.00985 µM) | MIC50 (Streptococcus pyogenes [31]): 0.5 µg/mL (≈ 0.616 µM); MIC90 (Streptococcus pyogenes [31]): 1 µg/mL (≈ 1.23 µM); MIC50 (Streptococcus pyogenes [32]): 0.5 µg/mL (≈ 0.616 µM); MIC90 (Streptococcus pyogenes [32]): 1 µg/mL (≈ 1.23 µM); MIC (Streptococcus pneumoniae [33]): 0.25 µg/mL (≈ 0.308 µM); MIC (Streptococcus pneumoniae [33]; Streptococcus pneumoniae, 3665, read-out: MIC): 0.25 µg/mL (≈ 0.308 µM); MIC (Streptococcus pneumoniae [17]): 0.008 µg/mL (≈ 0.00985 µM); MIC (Streptococcus pneumoniae [18]): 0.06 µg/mL (≈ 0.0739 µM); MIC (Streptococcus pneumoniae [19]): 0.06 µg/mL (≈ 0.0739 µM); MIC (Streptococcus pneumoniae [20]): 0.125 µg/mL (≈ 0.154 µM); MIC (Streptococcus pneumoniae [21]): 0.004 µg/mL (≈ 0.00493 µM); MIC (Streptococcus pneumoniae [22]): 0.016 µg/mL (≈ 0.0197 µM); MIC (Streptococcus pyogenes [23]): 0.03 µg/mL (≈ 0.0369 µM); MIC (Streptococcus pyogenes [24]): 0.03 µg/mL (≈ 0.0369 µM); MIC (Streptococcus pyogenes [25]): 0.03 µg/mL (≈ 0.0369 µM); MIC (Streptococcus pyogenes [26]): > 64 µg/mL; MIC (Streptococcus pyogenes [27]): 0.03 µg/mL (≈ 0.0369 µM); MIC (Streptococcus pyogenes [28]): 0.25 µg/mL (≈ 0.308 µM); MIC (Streptococcus pyogenes [29]): 1 µg/mL (≈ 1.23 µM); MIC (Streptococcus pyogenes [30]): 0.06 µg/mL (≈ 0.0739 µM)
